This is an account of results in ChEMBL document CHEMBL1137278, “Aza-stilbenes as potent and selective c-RAF inhibitors” (Bioorg Med Chem Lett, 2006).

The structures appear in SMILES notation. Active and inactive are the calls of the source. The rule behind the calls is not given here.

Test [1] is described as follows: Inhibition of c-RAF1/MEK1/ERK2 signalling pathway by SPA. The method in brief:
(§1)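 Incubated 120 min at room temperature, stopped with EDTA/streptavidin SPA beads, counted by scintillation. 11-point 3-fold dilutions (0.0001–10 µM), normalized to DMSO and EDTA controls; IC50 fitted.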

Test [2] has as its target Mitogen-activated protein kinase 10 (Homo sapiens) (UniProt P53779). Kind of test: Inhibition of JNK3.
The target of test [3] is MAP kinase p38 (Homo sapiens) (UniProt O15264+Q15759+Q16539+P53778). The experiment in a line: Inhibition of p38. Type of test: protein assay.
For test [4], the target named is Proto-oncogene tyrosine-protein kinase Src (Homo sapiens) (UniProt P12931). Kind of test: Inhibition of SRC kinase at 10 uM.
The target in test [5] is Tyrosine-protein kinase Fyn (Mus musculus) (UniProt P39688). Kind of test: Inhibition of mouse FYN at 10 uM.
Test [6] has as its target Tyrosine-protein kinase Lyn (Homo sapiens) (UniProt P07948). Kind of test: Inhibition of LYN at 10 uM.
The target in test [7] is Proto-oncogene tyrosine-protein kinase LCK (Mus musculus) (UniProt P06240). The experiment in a line: Inhibition of mouse LCK at 10 uM.
Test [8] addresses RAF proto-oncogene serine/threonine-protein kinase (Homo sapiens, UniProt P04049). The experiment in a line: Inhibition of c-RAF. The method in brief: as §1
Test [9] addresses Tyrosine-protein kinase Fyn (Mus musculus, UniProt P39688). The experiment in a line: Inhibition of mouse FYN.

Sequence of Mitogen-activated protein kinase 10 (Homo sapiens) (P53779 whole entry): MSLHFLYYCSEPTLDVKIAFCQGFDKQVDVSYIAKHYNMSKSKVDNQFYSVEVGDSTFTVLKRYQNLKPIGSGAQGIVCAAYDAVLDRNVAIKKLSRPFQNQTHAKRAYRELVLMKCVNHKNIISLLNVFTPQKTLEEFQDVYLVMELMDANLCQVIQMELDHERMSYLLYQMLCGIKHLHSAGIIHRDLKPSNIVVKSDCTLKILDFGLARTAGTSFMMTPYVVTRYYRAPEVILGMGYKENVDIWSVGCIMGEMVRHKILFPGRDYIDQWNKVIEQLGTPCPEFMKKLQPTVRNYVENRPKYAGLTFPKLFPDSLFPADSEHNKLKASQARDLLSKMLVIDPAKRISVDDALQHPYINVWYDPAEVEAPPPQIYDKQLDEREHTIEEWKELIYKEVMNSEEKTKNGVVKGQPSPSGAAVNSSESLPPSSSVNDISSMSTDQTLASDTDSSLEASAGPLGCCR
Sequence of RAF proto-oncogene serine/threonine-protein kinase (P04049 whole entry): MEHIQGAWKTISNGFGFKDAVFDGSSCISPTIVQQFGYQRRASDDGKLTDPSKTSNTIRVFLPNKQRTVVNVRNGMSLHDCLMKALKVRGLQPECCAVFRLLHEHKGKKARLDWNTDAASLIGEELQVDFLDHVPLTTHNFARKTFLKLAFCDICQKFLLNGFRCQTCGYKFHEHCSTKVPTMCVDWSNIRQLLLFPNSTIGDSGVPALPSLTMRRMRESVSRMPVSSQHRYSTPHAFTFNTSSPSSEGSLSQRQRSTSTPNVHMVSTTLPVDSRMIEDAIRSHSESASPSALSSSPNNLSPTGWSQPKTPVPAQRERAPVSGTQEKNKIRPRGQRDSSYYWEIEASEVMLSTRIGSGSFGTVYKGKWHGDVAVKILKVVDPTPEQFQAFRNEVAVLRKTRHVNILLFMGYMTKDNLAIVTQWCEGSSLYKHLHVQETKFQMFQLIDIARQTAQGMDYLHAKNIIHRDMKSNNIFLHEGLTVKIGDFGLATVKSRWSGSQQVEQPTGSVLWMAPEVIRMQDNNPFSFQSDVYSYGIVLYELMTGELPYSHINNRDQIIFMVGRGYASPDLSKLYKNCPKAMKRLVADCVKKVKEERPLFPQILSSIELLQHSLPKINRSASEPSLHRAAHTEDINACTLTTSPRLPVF
Sequence of Tyrosine-protein kinase Fyn (Mus musculus) (P39688 whole entry): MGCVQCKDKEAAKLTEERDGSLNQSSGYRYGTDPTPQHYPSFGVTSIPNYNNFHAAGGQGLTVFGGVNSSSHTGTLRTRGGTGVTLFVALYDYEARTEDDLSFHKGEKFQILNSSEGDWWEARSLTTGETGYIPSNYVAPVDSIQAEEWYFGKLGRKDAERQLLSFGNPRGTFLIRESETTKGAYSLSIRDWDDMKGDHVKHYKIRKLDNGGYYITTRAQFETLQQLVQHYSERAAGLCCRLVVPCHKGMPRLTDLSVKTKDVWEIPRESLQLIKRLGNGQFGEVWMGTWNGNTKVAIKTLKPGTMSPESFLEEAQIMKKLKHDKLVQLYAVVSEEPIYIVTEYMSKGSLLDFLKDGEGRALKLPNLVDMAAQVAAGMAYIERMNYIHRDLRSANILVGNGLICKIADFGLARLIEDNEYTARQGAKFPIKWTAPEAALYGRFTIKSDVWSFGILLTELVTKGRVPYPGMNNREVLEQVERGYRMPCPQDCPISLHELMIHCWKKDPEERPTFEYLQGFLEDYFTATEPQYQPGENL
Sequence of Tyrosine-protein kinase Fyn (P39688 whole entry): as above
Sequence of Tyrosine-protein kinase Lyn (Homo sapiens) (P07948 2-512 limits assumed): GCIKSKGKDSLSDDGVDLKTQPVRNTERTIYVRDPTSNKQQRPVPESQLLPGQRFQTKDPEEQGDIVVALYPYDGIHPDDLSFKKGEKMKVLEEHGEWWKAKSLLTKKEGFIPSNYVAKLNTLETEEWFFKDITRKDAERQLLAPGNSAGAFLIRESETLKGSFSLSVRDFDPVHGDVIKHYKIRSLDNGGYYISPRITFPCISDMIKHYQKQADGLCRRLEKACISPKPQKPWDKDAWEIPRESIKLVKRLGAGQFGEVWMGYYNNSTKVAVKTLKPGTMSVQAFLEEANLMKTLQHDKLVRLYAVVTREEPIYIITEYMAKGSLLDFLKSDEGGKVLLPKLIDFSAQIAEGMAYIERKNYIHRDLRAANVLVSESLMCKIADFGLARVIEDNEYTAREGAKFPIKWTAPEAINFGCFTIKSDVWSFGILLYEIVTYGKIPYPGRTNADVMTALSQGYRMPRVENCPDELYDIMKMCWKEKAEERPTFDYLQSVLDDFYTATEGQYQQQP
Sequence of Proto-oncogene tyrosine-protein kinase LCK (Mus musculus) (P06240 2-509 limits assumed): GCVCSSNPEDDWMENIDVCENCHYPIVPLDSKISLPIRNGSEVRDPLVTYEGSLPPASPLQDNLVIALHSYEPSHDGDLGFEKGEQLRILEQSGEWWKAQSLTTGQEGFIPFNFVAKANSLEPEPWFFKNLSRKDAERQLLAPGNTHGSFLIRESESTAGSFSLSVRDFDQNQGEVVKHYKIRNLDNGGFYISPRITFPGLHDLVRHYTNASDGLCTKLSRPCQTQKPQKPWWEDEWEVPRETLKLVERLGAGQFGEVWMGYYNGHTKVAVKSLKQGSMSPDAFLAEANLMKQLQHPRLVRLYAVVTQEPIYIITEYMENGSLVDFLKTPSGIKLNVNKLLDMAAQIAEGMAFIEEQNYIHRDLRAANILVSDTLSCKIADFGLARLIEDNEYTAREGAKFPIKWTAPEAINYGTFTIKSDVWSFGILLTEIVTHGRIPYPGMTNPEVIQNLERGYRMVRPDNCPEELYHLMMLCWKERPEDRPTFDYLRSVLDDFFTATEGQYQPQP
Sequence of Proto-oncogene tyrosine-protein kinase Src (Homo sapiens) (P12931 2-536 limits assumed): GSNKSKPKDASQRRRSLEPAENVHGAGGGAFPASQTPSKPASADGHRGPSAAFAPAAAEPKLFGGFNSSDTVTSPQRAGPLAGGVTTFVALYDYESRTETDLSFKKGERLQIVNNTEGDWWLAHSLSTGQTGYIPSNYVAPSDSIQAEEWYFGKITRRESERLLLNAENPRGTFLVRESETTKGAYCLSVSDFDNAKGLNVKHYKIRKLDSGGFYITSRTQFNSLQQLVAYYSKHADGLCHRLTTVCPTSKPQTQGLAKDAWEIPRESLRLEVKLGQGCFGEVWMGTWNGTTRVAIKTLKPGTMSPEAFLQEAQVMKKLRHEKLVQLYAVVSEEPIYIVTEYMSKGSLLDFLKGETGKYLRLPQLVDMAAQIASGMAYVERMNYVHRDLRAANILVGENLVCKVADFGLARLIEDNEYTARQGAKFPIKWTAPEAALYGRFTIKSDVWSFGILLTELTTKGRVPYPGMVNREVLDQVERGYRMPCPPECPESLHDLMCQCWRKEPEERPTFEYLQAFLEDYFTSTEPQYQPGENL

For the compound `CNC(=O)c1cncc(/C=C/c2c(Cl)cccc2Cl)c1` [GW445014X], the “Log IC50” value in test [1] is on record as -6.6.

For the compound `Cc1cc(O)cc(C)c1/C=C/c1cncc(C(=O)N(C)C)c1` [GW427984X], the “Log IC50” value in test [1] is listed as -5.1. On to `CNC(=O)Oc1cc(C)c(/C=C/c2cncc(C#N)c2)c(C)c1`, for which, in test [1], the “Log IC50” value is recorded as -7.4. Still for that read-out and setting: under `CNC(=O)c1cncc(/C=C/c2c(C)cccc2Cl)c1` stands -7.1. Turning to `Cc1cc(-c2ccccn2)cc(C)c1/C=C/c1cncc(-c2nn[nH]n2)c1`, the outcome in test [2] and in test [3] was inactive. Besides, the result in test [4], in test [5], in test [6] and in test [7] was Active. Moreover, the “Log IC50” value in test [1] is -7. In the case of `Cc1cc(O)cc(C)c1/C=C/c1cncc(C(=O)O)c1`, the outcome in [2] and in test [3] was inactive. Half-maximal inhibition in test [8] (IC50) required 0.4 µM. Also, the “Log IC50” value in [1] is given as -6.4.

Regarding `CNC(=O)Oc1cc(C)c(/C=C/c2cncc(C(=O)O)c2)c(C)c1`, the outcome in test [2] and in [3] was inactive. Also, the “Log IC50” value in [1] is -8.2. For the compound `CNC(=O)c1cncc(/C=C/c2c(C)cc(O)cc2C)c1`, the “Log IC50” value in test [1] is -6.6. The same measure, in the same setting: under `Cc1cc(-c2ccco2)cc(C)c1/C=C/c1cncc(-c2nn[nH]n2)c1` stands -6.2; under `CNC(=O)Oc1cc(C)c(/C=C/c2cncc(C(=O)OC)c2)c(C)c1`, -7.5; under `CNC(=O)Oc1cc(C)c(/C=C/c2cncc(C(=O)NC)c2)c(C)c1` [GW432441X], -8.

Take `Cc1cc(O)cc(C)c1/C=C/c1cncc(C#N)c1`: in test [1], the “Log IC50” value is given as -6.1.

Turning to `CNC(=O)Oc1cc(C)c(/C=C/c2cncc(C(=O)OC(C)(C)C)c2)c(C)c1`, the “Log IC50” value in [1] is given as -7. Consider `Cc1cc(O)cc(C)c1/C=C/c1cncc(-c2nn[nH]n2)c1`, for which the outcome in test [2] and in [3] was inactive. Moreover, the IC50 in test [8] is 0.004 µM; in test [9], 0.04 µM. Further, the “Log IC50” value in test [1] is -8.4.

For `Cc1cccc(C)c1/C=C/c1cncc(-c2nn[nH]n2)c1`, the result in [2] and in test [3] was inactive. For the same compound, the “Log IC50” value in test [1] was -7.9. For the compound `CNC(=O)Oc1cc(C)c(/C=C/c2cncc(C(=O)N(C)C)c2)c(C)c1`, the “Log IC50” value in [1] is reported as -5.1. Same read-out and setting: with `Cc1cc(-c2cccs2)cc(C)c1/C=C/c1cncc(-c2nn[nH]n2)c1` the figure was -6.5; with `CNC(=O)c1cncc(/C=C/c2ccccc2Cl)c1` [GW445017X], -5.7; with `Cc1cc(O)cc(C)c1/C=C/c1cncc(C(=O)OC(C)(C)C)c1` [GW439255X], -5.4.

Regarding `CNC(=O)c1cncc(/C=C/c2ccccc2C)c1` [GW445015X], in [1], the “Log IC50” value is -5.5. For the compound `CNC(=O)Oc1cc(C)c(/C=C/c2cncc(C(N)=O)c2)c(C)c1`, the result in test [2] and in [3] was inactive. Further, the “Log IC50” value in [1] was -8.1. On to `Cc1cc(-c2ccsc2)cc(C)c1/C=C/c1cncc(-c2nn[nH]n2)c1`, for which, in test [1], the Log IC50 was -6. On the same count and under the same terms, under `Cc1cc(O)cc(C)c1/C=C/c1cncc(C(N)=O)c1` [GW435821X] stands -6.8.

With `Cc1cc(-c2cccnc2)cc(C)c1/C=C/c1cncc(-c2nn[nH]n2)c1`, in test [1], the “Log IC50” value is listed as -6.2. The same measure, in the same setting: under `CNC(=O)c1cncc(/C=C/c2c(C)cccc2C)c1` [GW445012X] stands -6.6; under `COC(=O)c1cncc(/C=C/c2c(C)cc(O)cc2C)c1` [GW406731X], -6.2. As to `CCc1cccc(CC)c1/C=C/c1cncc(C(=O)NC)c1` [GW450241X], the “Log IC50” value in test [1] was -4.6.

On to `Cc1cccc(C)c1/C=C/c1cncc(C#N)c1`, for which, in test [1], the “Log IC50” value is reported as -6.
